# In ChEMBL document CHEMBL4270526, “A novel NAE/UAE dual inhibitor LP0040 blocks neddylation and ubiquitination leading to growth inhibition and apoptosis of cancer cells” (Eur J Med Chem, 2018):
# Active and inactive are the calls of the source. The rule behind the calls is not given here.
# What was measured:
# [1] = target: T1, NEDD8 activating enzyme (Homo sapiens) (UniProt Q8TBC4+Q13564); assay: Inhibition of NAE-mediated CRL neddylation in human AGS cells assessed as increase in p27 level up to 10 uM after 24 hrs by Western blot analysis; format: cell-based
# Summary of the method: (§1)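 AGS cells given 2, 4, 6, 8 or 10 μM compound or 0.1% DMSO for 24 h, washed in ice-cold PBS and lysed in RIPA on ice. Equal protein loads run by SDS-PAGE: non-reducing for NEDD8/SUMO/Ub conjugates, reducing for p27, NRF2, CDT1 and cleaved caspase-3. Blotted to PVDF with primary antibody overnight at 4 °C and HRP secondary, ECL detection, densitometry. Three repeats.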
# [2] = Selectivity index, ratio of IC50 for HUVEC to IC50 for human AGS cells; format: toxicity; settings: HUVEC versus AGS cells, read-out: Ratio IC50
# AGS [3] = assay: Inhibition of UAE in human AGS cells assessed as reduction in Ubc10-Ub conjugation level at 2 to 10 uM after 24 hrs by Western blot analysis; format: cell-based
# Summary of the method: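 AGS cells (Ham's F12/10% FBS) exposed to 2, 4, 6, 8 or 10 µM compound, or 0.1% DMSO, for 24 h. RIPA lysates of equal protein run on non-reducing SDS-PAGE. Western blot for Ubc10-Ub or USE1-Ub, with densitometry. Three repeats.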
# [4] = target: T1, NEDD8 activating enzyme (Homo sapiens); assay: Inhibition of NAE in human AGS cells assessed as reduction in Uba3-NEDD8 conjugation level after 24 hrs by Western blot analysis; format: cell-based; summary of the method: as §1
# AGS [5] = assay: Cell cycle arrest in human AGS cells assessed as accumulation at G1 phase at 4 uM after 4 to 48 hrs by propidium iodide staining based flow cytometry (reference value: 22.82%); format: functional
# Summary of the method: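 AGS cells seeded at 1 × 10^5/well and attached 24 h at 37 °C, 5% CO2. Exposed to 4 μM compound for varying times, then fixed in 70% ethanol at −20 °C overnight. Stained with PI/RNase buffer 15–20 min in the dark; 20000 cells per sample read by flow cytometry (488 nm excitation, FL-3 630 nm). Three repeats.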
# AGS [6] = assay: Induction of apoptosis in human AGS cells assessed as early apoptotic cells at 6 uM after 36 hrs by Annexin-V-FITC/propidium iodide staining based flow cytometry (reference value: 4.44%); format: functional
# AGS [7] = assay: Synergistic antiproliferative activity against human AGS cells assessed as combination index constant at 1.25 uM after 48 hrs in presence of 7.5 nM BTZ by CCK8 assay; format: functional
# Summary of the method: (§2)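 AGS cells at 6×10^3/well attached for 12 h, then exposed for 48 h to compound, bortezomib, or both at set concentrations. CCK-8 added for 4 h, then OD read at 450 nm. Inhibition rates E used for q = E(combo)/(E1+E2−E1×E2). Triplicate experiments.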
# [8] = target: cAMP-dependent protein kinase catalytic subunit alpha (Homo sapiens) (UniProt P17612); assay: Inhibition of PKAalpha (unknown origin) at 30 uM relative to control
# [9] = target: T1, NEDD8 activating enzyme (Homo sapiens); assay: Inhibition of NAE in human AGS cells assessed as reduction in Cullins-NEDD8 conjugation level after 24 hrs by Western blot analysis; format: cell-based; summary of the method: as §1
# Homo sapiens = species: Homo sapiens; assay: Inhibition of UAE (unknown origin) assessed as reduction in Ubc10-Ub conjugation level up to 10 uM pretreated for 10 mins followed by Mg2+ and ATP addition measured after 60 mins by Western blot analysis
# Summary of the method: (§3)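 Cell-free assay with UAE 2.5 µM, Ub 250 µM and E2 Ubc10 50 µM (stock concentrations) plus inhibitor, preincubated 10 min at 37 °C. Reaction started with 10 mM Mg2+/ATP (stock), run 60 min at 37 °C, quenched with EDTA. Non-reducing 15% SDS-PAGE, Ubc10-Ub thioester detected by western blot. No-ATP negative control.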
# [10] = target: Serine/threonine-protein kinase Chk2 (Homo sapiens) (UniProt O96017); assay: Inhibition of CHK2 (unknown origin) at 30 uM relative to control
# Chain of Serine/threonine-protein kinase Chk2 (Homo sapiens) (O96017 whole entry): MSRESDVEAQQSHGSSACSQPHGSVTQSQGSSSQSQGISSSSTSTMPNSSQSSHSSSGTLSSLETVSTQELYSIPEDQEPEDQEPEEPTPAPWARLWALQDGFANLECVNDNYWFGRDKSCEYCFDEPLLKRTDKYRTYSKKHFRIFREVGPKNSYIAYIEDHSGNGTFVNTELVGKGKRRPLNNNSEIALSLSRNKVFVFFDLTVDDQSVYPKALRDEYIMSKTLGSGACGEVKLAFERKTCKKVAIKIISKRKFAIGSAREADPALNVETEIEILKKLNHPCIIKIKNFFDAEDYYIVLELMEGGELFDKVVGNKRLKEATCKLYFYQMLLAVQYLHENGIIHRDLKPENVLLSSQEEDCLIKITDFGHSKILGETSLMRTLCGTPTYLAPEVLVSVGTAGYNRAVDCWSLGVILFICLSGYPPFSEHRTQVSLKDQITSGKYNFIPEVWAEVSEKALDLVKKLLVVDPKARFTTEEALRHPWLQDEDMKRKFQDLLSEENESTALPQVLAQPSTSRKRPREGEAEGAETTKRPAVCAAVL
# [11] = target: Inhibitor of nuclear factor kappa-B kinase subunit beta (Homo sapiens) (UniProt O14920); assay: Inhibition of IKKB (unknown origin) at 30 uM relative to control
# Chain of Inhibitor of nuclear factor kappa-B kinase subunit beta (Homo sapiens) (O14920 whole entry): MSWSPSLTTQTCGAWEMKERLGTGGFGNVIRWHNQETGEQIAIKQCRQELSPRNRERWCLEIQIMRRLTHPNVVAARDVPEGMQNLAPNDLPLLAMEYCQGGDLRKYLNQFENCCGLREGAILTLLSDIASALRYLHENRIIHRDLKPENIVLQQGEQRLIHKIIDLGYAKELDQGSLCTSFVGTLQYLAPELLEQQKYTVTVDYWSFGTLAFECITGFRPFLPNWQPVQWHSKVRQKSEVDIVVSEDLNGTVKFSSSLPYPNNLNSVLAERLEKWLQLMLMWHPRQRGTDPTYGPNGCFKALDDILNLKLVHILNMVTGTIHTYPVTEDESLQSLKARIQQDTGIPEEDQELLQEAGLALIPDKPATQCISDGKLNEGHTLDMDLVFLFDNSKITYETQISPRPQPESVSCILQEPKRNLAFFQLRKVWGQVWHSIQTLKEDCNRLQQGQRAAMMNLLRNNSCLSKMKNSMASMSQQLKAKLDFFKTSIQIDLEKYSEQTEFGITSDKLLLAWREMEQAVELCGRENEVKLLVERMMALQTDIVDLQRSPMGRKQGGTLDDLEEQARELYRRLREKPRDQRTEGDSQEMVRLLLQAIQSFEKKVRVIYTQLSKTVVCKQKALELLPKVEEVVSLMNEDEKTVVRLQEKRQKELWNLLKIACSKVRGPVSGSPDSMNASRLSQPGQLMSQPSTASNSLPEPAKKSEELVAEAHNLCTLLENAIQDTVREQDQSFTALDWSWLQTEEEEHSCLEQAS
# SK-OV-3 = assay: Antiproliferative activity against human SKOV3 cells after 48 hrs by CCK8 assay; format: functional, cell-based; settings: SK-OV-3, 48 h
# Summary of the method: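 Cells seeded at 6 × 10^3 cells/well and left 12 h at 37 °C, 5% CO2. Medium then replaced with serial compound dilutions, bortezomib as positive control. After 48 h, CCK-8 added for 4 h and absorbance read at 450 nm. Three repeats; IC50 from normalized nonlinear regression of inhibition curves.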
# [12] = target: Tyrosine-protein kinase Lck (Homo sapiens) (UniProt P06239); assay: Inhibition of LCK (unknown origin) at 30 uM relative to control
# Chain of Tyrosine-protein kinase Lck (Homo sapiens) (P06239 2-509 limits assumed): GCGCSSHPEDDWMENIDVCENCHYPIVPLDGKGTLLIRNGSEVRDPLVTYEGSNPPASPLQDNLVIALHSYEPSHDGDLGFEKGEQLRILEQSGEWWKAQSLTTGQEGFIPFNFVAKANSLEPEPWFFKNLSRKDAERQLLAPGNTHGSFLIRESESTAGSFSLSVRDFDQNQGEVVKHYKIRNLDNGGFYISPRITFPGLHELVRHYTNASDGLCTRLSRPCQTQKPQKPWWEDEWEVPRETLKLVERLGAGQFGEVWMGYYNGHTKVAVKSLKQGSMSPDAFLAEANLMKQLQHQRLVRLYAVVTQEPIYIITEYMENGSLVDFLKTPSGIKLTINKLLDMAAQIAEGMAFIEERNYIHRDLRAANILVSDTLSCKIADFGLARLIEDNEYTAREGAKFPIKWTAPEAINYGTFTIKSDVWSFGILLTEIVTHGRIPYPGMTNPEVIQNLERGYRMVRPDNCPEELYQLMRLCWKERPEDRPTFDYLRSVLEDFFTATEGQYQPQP
# AGS [13] = assay: Synergistic antiproliferative activity against human AGS cells assessed as combination index constant at 1 uM after 48 hrs in presence of 10 nM BTZ by CCK8 assay; format: functional; summary of the method: as §2
# [14] = target: SUMO-activating enzyme (Homo sapiens) (UniProt Q9UBE0+Q9UBT2); assay: Inhibition of SAE in human AGS cells assessed as reduction in […]-SUMO conjugation level at 2 to 10 uM after 24 hrs by Western blot analysis; format: cell-based; summary of the method: as §1
# [15] = Selectivity index, ratio of IC50 for human LO2 cells to IC50 for human AGS cells; format: toxicity; settings: LO2 cells versus AGS cells, read-out: Ratio IC50
# AGS [16] = assay: Synergistic antiproliferative activity against human AGS cells assessed as combination index constant at 1 uM after 48 hrs in presence of 7.5 nM BTZ by CCK8 assay; format: functional; summary of the method: as §2
# AGS [17] = assay: Induction of apoptosis in human AGS cells assessed as late apoptotic cells at 10 uM after 36 hrs by Annexin-V-FITC/propidium iodide staining based flow cytometry (reference value: 1.71%); format: functional
# [18] = Antiproliferative activity against HUVEC after 48 hrs by CCK8 assay; format: cell-based; settings: human, read-out: LC50
# [19] = target: T1, NEDD8 activating enzyme (Homo sapiens); assay: Inhibition of NAE in human AGS cells assessed as reduction in Ubc12-NEDD8 conjugation level after 24 hrs by Western blot analysis; format: cell-based; summary of the method: as §1
# [20] = target: T1, NEDD8 activating enzyme (Homo sapiens); assay: Inhibition of NAE-mediated CRL neddylation in human AGS cells assessed as increase in NRF2 level up to 10 uM after 24 hrs by Western blot analysis; format: cell-based; summary of the method: as §1
# [21] = target: T1, NEDD8 activating enzyme (Homo sapiens); assay: Inhibition of recombinant human NAE assessed as reduction in Ubc12-NEDD8 conjugation level pretreated for 10 mins followed by Mg2+ and ATP addition measured after 60 mins by Western blot analysis; format: protein-complex assay
# Summary of the method: as §3, with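 “recombinant human NAE” for “UAE”, “NEDD8” for “Ub”, “Ubc12” for “Ubc10”, “Ubc12-NEDD8” for “Ubc10-Ub”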
# [22] = target: Serine/threonine-protein kinase B-raf (Homo sapiens) (UniProt P15056); assay: Inhibition of B-raf (unknown origin) at 30 uM relative to control
# Chain of Serine/threonine-protein kinase B-raf (Homo sapiens) (P15056 whole entry): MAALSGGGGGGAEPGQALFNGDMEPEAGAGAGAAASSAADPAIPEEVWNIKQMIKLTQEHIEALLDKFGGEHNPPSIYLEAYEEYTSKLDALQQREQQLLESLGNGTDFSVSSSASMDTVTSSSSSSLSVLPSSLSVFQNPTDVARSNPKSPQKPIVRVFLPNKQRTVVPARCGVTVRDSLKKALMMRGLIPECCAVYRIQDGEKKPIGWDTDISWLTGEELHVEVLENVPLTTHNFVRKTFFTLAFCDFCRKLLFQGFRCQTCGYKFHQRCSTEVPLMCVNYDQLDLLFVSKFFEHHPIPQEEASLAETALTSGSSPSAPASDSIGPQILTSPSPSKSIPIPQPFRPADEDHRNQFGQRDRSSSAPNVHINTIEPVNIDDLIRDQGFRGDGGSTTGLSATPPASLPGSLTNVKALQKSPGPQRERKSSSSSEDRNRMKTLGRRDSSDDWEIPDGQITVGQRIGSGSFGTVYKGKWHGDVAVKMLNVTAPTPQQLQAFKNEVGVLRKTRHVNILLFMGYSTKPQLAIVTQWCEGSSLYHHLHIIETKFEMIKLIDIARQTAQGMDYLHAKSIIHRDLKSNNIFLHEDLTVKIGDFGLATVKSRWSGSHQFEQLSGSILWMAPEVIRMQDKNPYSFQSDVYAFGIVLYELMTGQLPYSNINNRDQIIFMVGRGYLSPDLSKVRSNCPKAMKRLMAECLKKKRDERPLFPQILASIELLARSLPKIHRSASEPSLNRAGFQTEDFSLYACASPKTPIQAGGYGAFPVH
# [23] = target: Aurora kinase A (Homo sapiens) (UniProt O14965); assay: Inhibition of AurA (unknown origin) at 30 uM relative to control
# Chain of Aurora kinase A (Homo sapiens) (O14965 whole entry): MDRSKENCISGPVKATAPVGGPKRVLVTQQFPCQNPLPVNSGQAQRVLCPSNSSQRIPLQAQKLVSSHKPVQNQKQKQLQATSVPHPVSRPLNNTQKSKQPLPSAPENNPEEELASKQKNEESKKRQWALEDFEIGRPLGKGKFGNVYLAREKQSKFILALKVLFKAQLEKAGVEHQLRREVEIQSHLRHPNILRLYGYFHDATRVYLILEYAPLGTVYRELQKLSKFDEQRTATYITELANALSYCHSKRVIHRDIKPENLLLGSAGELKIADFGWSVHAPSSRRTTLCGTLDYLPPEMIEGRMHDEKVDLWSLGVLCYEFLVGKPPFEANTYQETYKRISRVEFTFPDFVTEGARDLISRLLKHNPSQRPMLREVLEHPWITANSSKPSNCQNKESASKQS
structure (smiles),measurement,setting,value
O=c1cc(-c2ccc(-c3ccccc3)cc2)c2ccc(N3CCC(NCCc4ccccc4)CC3)cc2o1,inhibition,[1],Active
same,selectivity ratio,[2],14 to 18
same,inhibition,AGS [3],Active
same,inhibition,[4],Dose-dependent effect
same,Activity,AGS [5],48.88%
same,Activity,AGS [6],45.91%
same,CI,AGS [7],3.1
same,inhibition,[8],5.17%
same,inhibition,[9],Dose-dependent effect
same,inhibition,Homo sapiens,Active
same,inhibition,[10],9.44%
same,inhibition,[11],1.07%
same,IC50,SK-OV-3,3.29 µM
same,inhibition,[12],-2.51%
same,CI,AGS [13],1.14
same,inhibition,[14],inactive
same,selectivity ratio,[15],14 to 18
same,CI,AGS [16],1.13
same,Activity,AGS [17],44.73%
same,CC50 at 48 h,[18],10.7 µM
same,inhibition,[19],Dose-dependent effect
same,inhibition,[20],Active
same,inhibition,[21],Dose-dependent effect
same,inhibition,[22],1.75%
same,inhibition,[23],6.03%
